From publication PMC4359053 (Journal of medicinal chemistry, 2015)
Where two headings read alike, the source gives them in different places.

Legend:
[1] = test system: MX-1 human breast carcinoma cell line (BR+); assay: standard MTT cytotoxicity assay, continuous incubation; assay type: cell-based
[2] = test system: WI38 human lung fibroblast cell line (BR−); assay: as above; assay type: cell-based
[3] = test system: L1210FR murine lymphocytic leukemia cell line (BR+); assay: MTT Assay 3: 24 h incubation, GSH-OEt addition without washing, further 48 h; assay type: cell-based; settings: read-out: Cytotoxicity IC50, L1210FR, Assay 3, GSH-OEt (6 equiv.) added without wash, additional 48 h
Method in brief: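 L1210FR suspension cells in supplemented RPMI-1640 were exposed to test compound at 37 °C for 24 h; DMSO ≤1%. GSH-OEt (6 equiv.) in medium was then added directly, without washing, for a further 48 h (72 h total). Viability was read by MTT (0.5 mg/mL in PBS, 3 h, 37 °C), solubilized in 0.1 N HCl/isopropanol with 10% Triton X-100, at 570 nm. IC50 by four-parameter logistic fit; triplicate runs.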

[4] = test system: ID8 murine ovarian carcinoma cell line (BR+); assay: standard MTT cytotoxicity assay, continuous incubation; assay type: cell-based; settings: read-out: Cytotoxicity IC50, ID8; incubation at 37 °C for 48 h
[5] = test system: L1210FR murine lymphocytic leukemia cell line (BR+); assay: MTT Assay 2: 24 h incubation, PBS wash, GSH-OEt addition, further 48 h; assay type: cell-based; settings: read-out: Cytotoxicity IC50, L1210FR, Assay 2, GSH-OEt (6 equiv.), additional 48 h
Method in brief: (§1)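 Cells grown in supplemented RPMI-1640 (5% FBS, 5% NuSerum, 1% PenStrep) at 37 °C, 5% CO2, then seeded at 0.5–1.5 × 10^4 cells/well. Test compound (from DMSO stock; DMSO ≤1%) was added for 24 h at 37 °C. Medium was then removed, cells were washed with PBS, and GSH-OEt (6 equiv. to conjugate) in fresh medium was added for 48 h more (72 h total). MTT (0.5 mg/mL, 3 h), formazan dissolved in acidic isopropanol/Triton X-100, A570. IC50 from four-parameter logistic fit; triplicate.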

[6] = test system: BR+ cancer cell lines (MX-1, L1210FR, ID8); assay: MTT cytotoxicity, text summaries pooled over BR+ cancer cell lines; assay type: cell-based
Method in brief: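 Adherent cells seeded at 8,000–10,000/well and held 24 h at 37 °C before dosing; leukemia cells at 0.5–0.8 × 10^4/well suspended directly in test solutions. Final 0.5–5,000 nM from DMSO stocks, 37 °C, 5% CO2, 48 h or 72 h. Assay 2: 24 h exposure, PBS wash, GSH-OEt (6 equiv. to conjugate) added, further 48 h. MTT 0.5 mg/mL in PBS, 3 h, 37 °C.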

[7] = test system: MX-1 human breast carcinoma cell line (BR+); assay: MTT Assay 2: 24 h incubation, PBS wash, GSH-OEt addition, further 48 h; assay type: cell-based; settings: read-out: Cytotoxicity IC50, MX-1, Assay 2, GSH-OEt (6 equiv.), additional 48 h
Method in brief: as §1

[8] = test system: L1210 murine lymphocytic leukemia cell line (BR−); assay: standard MTT cytotoxicity assay, continuous incubation; assay type: cell-based; settings: read-out: Cytotoxicity IC50, L1210; incubation at 37 °C for 48 h
[9] = test system: L1210FR murine lymphocytic leukemia cell line (BR+); assay: as above; assay type: cell-based
BR+ and BR- cell lines = assay: internalization of fluorescence-labeled paclitaxel by CFM and flow cytometry; assay type: cell-based; settings: Figure S1
Method in brief: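 After probe exposure, cells trypsinised if needed, washed twice in PBS and resuspended in PBS. Flow cytometry: 488 nm excitation, emission at 530 nm (30 nm bandpass, 515–545 nm), about 10,000 cells counted per experiment, FITC fluorescence distribution analysed. Confocal: two-photon laser-scanning microscope, 488 nm excitation, emission 527 ± 23 nm (505–550 nm bandpass), cells on uncoated coverslip slide.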

[10] = test system: BR+ cancer cell lines (L1210FR, MX-1, ID8); assay: internalization by confocal fluorescence microscopy and flow cytometry; assay type: cell-based; settings: 5 µM, 37 °C
Method in brief: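 Adherent cells were seeded at 5 × 10^5 cells/mL overnight, then given medium containing 5 µM fluorescent probe. For leukemia cells, 1 mM DMSO stock was spiked into fresh suspensions to 5 µM final. Incubation ran 30 min–24 h at 37 °C; cells were then trypsinized as needed and washed twice in PBS. Flow cytometry used 488 nm excitation, 515–545 nm emission, ~10,000 cells. Confocal imaging used 488 nm excitation, 505–550 nm bandpass, 63× water objective.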

WI38 (BR−) cells = assay: internalization by confocal fluorescence microscopy and flow cytometry; assay type: cell-based, human; settings: 5 µM, 37 °C
L1210 (BR−) cells = assay: as above; assay type: cell-based, murine; settings: 5 µM, 37 °C
[11] = read-out: Cytotoxicity IC50, MX-1, Assay 1, 37 °C, 72 h, no GSH-OEt
[12] = read-out: Cytotoxicity IC50, MX-1, incubation at 37 °C for 48 h
[13] = read-out: Cytotoxicity IC50, WI38, Assay 1, 37 °C, 72 h, no GSH-OEt
[14] = read-out: Cytotoxicity IC50, WI38, incubation at 37 °C for 48 h
[15] = read-out: Cytotoxicity IC50, L1210FR, Assay 1, 37 °C, 72 h, no GSH-OEt
[16] = read-out: Cytotoxicity IC50, L1210FR, incubation at 37 °C for 48 h

| Molecule | IC50 [1, 11] [nM] | IC50 [1, 12] [nM] | IC50 [2, 13] [nM] | IC50 [2, 14] [nM] | IC50 [3] [nM] | IC50 [4] [nM] | IC50 [5] [nM] | potency times lower than free taxoid 3 against three BR+ cancer cell lines ([6]; 48 h incubation) | cancer cell selectivity (BR-specificity), BR+ cancer cells vs BR− WI38 cells ([6]; Assay 2) | IC50 ([6]; read-out: Cytotoxicity IC50, BR+ cancer cells (MX-1, L1210FR), Assay 2, range, 24 h, PBS wash, GSH-OEt, additional 48 h) [nM] | IC50 [7] [nM] | IC50 [8] [nM] | IC50 [9, 15] [nM] | IC50 [9, 16] [nM] | internalization across BR+ and BR- cell lines (BR+ and BR- cell lines) | internalization into BR+ cancer cell lines [10] | internalization into WI38 cells (WI38 (BR−) cells) | internalization into L1210 cells (L1210 (BR−) cells) | IC50 ([6]; read-out: Cytotoxicity IC50, MX-1 and L1210FR, free drug, range, 72 h incubation (Assay 1)) [nM] |
| --- | --- | --- | --- | --- | --- | --- | --- | --- | --- | --- | --- | --- | --- | --- | --- | --- | --- | --- | --- |
| Biotin-(SS-Linker)-SB-T-1214 [conjugate 4] | 4.66 ± 0.87 | 15.4 ± 4.2 | 645 ± 97 | 670 ± 89 | 2.92 ± 2.34 | 4.32 ± 1.58 | 5.15 ± 2.85 | 3–30 times | two-orders of magnitude difference | 3.85 to 6.6 | 3.85 ± 0.14 | 481 ± 34 | 12.3 ± 2.8 | 13.4 ± 6.8 |  |  |  |  |  |
| 7-(4-Fluoresceinyl)butanoylpaclitaxel [compound 6] |  |  |  |  |  |  |  |  |  |  |  |  |  |  | nonspecific internalization |  |  |  |  |
| Biotin-NH-PEG3-(CH2)2-NH-FITC [probe 5] |  |  |  |  |  |  |  |  |  |  |  |  |  |  |  | highly target-specific and efficient internalization | no appreciable internalization | no appreciable internalization |  |
| CC(=O)O[C@@]12CO[C@@H]1C[C@H](O)[C@@]1(C)C(=O)[C@H](OC(=O)C3CC3)C3=C(C)[C@@H](OC(=O)[C@H](O)[C@H](C=C(C)C)NC(=O)OC(C)(C)C)C[C@@](O)([C@@H](OC(=O)c4ccccc4)[C@H]21)C3(C)C [Taxoid 3, SB-T-1214, reference compound] | 2.66 ± 0.16 | 4.13 ± 2.59 | 4.89 ± 2.24 | 5.23 ± 0.27 |  | 0.17 ± 0.14 |  |  |  |  |  | 7.05 ± 1.38 | 2.32 ± 1.41 | 4.18 ± 1.8 |  |  |  |  | 2.32 to 2.66 |
